Laboratory results: ChEMBL document CHEMBL4428090, “Modeling, Synthesis, and Biological Evaluation of Potential Retinoid X Receptor (RXR)-Selective Agonists: Analogues of 4-[1-(3,5,5,8,8-Pentamethyl-5,6,7,8-tetrahydro-2-naphthyl)ethynyl]benzoic Acid (Bexarotene) and 6-(Ethyl(5,5,8,8-tetrahydronaphthalen-2-yl)amino)nicotinic Acid (NEt-TMN)” (J Med Chem, 2016)
Active and inactive are the calls of the source. The rule behind the calls is not given here.

Experiments:
[1] = molecular target: T1, Retinoic acid receptor RXR-alpha (Homo sapiens) (UniProt P19793); test: Agonist activity at human RXRalpha expressed in human HCT116 cells assessed as increase in RXRE-mediated transcription incubated for 24 hrs by RXRE luciferase reporter gene assay; type: cell-based
T1 sequence (whole entry): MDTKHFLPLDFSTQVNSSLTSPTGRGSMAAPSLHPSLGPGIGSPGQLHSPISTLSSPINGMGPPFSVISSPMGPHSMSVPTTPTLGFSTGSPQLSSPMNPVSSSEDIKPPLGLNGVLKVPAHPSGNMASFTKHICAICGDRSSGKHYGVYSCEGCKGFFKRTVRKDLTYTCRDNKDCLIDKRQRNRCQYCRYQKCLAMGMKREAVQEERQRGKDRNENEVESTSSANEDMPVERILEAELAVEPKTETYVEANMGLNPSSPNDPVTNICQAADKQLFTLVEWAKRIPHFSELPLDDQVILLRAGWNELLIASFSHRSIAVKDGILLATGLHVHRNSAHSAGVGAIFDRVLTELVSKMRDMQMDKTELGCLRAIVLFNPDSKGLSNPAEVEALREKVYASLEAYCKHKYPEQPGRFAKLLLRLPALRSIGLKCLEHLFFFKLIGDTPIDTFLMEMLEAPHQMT

[2] = molecular target: T2, Retinoid X receptor (Homo sapiens) (UniProt P28702+P48443+P19793); test: Antagonist activity against human RXR binding domain and activation domain expressed in human HCT116 cells assessed as reduction in bexarotene-induced rexinoid activity incubated for 24 hrs by luciferase reporter gene based mammalian two-hybrid assay; type: cell-based
[3] = molecular target: T2, Retinoid X receptor (Homo sapiens); test: Agonist activity at human RXR binding domain and activation domain expressed in human HCT116 cells assessed as rexinoid activity at 25 nM incubated for 24 hrs by luciferase reporter gene based mammalian two-hybrid assay relative to bexarotene; type: cell-based
Outline: (§1)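 HCT-116 cells plated overnight (80,000/well, DMEM with 10% FBS), co-transfected for 24 h with human RXR binding-domain (bait) and activation-domain (prey) vectors, pFR-Luc Gal4 reporter and renilla control. Treated 24 h at 25, 100 or 1000 nM final; vehicle ethanol or DMSO 0.1%. Dual-luciferase read-out. Three independent assays in triplicate; bexarotene set to 100%.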

[4] = molecular target: T3, Retinoic acid receptor RXR-alpha/oxysterols receptor LXR-alpha (Homo sapiens, UniProt P19793+Q13133); test: Agonist activity at human RXRalpha/LXRalpha expressed in human HCT116 cells assessed as reduction in SREBP-mediated transcription activity at 100 nM incubated for 24 hrs by luciferase reporter gene assay relative to bexarotene; type: cell-based; parameters: scale not given: the % may be the effect or the level left; settings: 0.1 µM
T3 sequence (P19793 whole entry): T1 sequence (whole entry)
T3 sequence (Q13133 whole entry): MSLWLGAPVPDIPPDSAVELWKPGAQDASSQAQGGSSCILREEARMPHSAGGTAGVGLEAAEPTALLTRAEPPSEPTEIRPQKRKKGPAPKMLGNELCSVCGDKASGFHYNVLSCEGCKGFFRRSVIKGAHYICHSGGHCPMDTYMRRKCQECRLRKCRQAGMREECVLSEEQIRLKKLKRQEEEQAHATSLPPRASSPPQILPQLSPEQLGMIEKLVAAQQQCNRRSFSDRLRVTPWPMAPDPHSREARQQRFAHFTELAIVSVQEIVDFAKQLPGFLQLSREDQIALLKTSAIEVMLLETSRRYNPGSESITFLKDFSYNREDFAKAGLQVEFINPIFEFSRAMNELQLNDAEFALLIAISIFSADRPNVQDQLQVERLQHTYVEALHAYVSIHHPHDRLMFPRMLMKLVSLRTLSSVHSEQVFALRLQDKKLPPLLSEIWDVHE
Outline: (§2)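 HCT116 cells co-transfected for 24 h with 100 ng pBP1c(6500)-Luc (about 6500 bp murine SREBP-1c promoter), 10 ng human LXRα and 20 ng renilla. Treated 24 h with compound at 100 nM, alone or with 100 nM TO901317. Luciferase output. Three independent assays in triplicate; bexarotene = 100%.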

[5] = molecular target: T4, Retinoid X receptor (Homo sapiens, UniProt P28702+P48443+P19793); test: Agonist activity at human RXR binding domain and activation domain expressed in human HCT116 cells assessed as rexinoid activity incubated for 24 hrs by luciferase reporter gene based mammalian two-hybrid assay; type: cell-based
T4 sequence (P28702 whole entry): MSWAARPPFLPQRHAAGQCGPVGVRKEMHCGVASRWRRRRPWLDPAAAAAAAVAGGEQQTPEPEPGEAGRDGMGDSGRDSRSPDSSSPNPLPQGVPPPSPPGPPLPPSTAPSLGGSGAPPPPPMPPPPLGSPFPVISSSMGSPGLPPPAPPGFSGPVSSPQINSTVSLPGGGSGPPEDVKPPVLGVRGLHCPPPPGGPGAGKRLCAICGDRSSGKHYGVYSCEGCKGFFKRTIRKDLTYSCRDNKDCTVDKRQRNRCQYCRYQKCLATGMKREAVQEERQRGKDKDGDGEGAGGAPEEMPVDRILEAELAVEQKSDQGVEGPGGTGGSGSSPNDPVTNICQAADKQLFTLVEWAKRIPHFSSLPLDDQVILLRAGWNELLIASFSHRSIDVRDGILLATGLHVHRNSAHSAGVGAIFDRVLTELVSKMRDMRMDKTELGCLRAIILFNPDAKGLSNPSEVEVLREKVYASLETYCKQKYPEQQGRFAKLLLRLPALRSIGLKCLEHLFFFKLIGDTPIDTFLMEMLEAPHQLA
T4 sequence (P48443 whole entry): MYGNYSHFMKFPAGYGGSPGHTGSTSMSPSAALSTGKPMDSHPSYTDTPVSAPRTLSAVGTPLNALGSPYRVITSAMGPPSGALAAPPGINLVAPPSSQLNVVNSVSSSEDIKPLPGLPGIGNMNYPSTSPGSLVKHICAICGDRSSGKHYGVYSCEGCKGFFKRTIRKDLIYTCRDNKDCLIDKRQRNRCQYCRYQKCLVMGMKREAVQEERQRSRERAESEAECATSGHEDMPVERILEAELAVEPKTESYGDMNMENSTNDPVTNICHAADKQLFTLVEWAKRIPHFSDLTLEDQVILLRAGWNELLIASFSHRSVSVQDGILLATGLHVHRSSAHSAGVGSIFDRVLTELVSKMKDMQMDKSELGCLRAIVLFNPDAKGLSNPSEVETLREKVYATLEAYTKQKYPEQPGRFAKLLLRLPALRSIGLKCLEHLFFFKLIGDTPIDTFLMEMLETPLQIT
T4 sequence (P19793 whole entry): T1 sequence (whole entry)

[6] = molecular target: T2, Retinoid X receptor (Homo sapiens); test: Agonist activity at human RXR binding domain and activation domain expressed in human HCT116 cells assessed as rexinoid activity at 100 nM incubated for 24 hrs by luciferase reporter gene based mammalian two-hybrid assay relative to bexarotene; type: cell-based; outline: as §1
[7] = Mutagenicity in Saccharomyces cerevisiae D7 assessed as induction of mutagenesis by measuring forward and reverse mutations up to 0.1 mg/mL; type: toxicity
[8] = molecular target: T2, Retinoid X receptor (Homo sapiens); test: Agonist activity at human RXR binding domain and activation domain expressed in human HCT116 cells assessed as rexinoid activity at 1000 nM incubated for 24 hrs by luciferase reporter gene based mammalian two-hybrid assay relative to bexarotene; type: cell-based; outline: as §1
[9] = system: HuT78; test: Growth inhibition of human HUT78 cells at 200 nM incubated for 72 hrs by MTS assay relative to bexarotene; type: functional; settings: HuT78, 72 h, read-out: GI
Outline: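 Hut78 cells in RPMI with 10% FBS at 37°C, 5% CO2. Plated 7,500 cells/well and immediately dosed at 200 nM for 72 h. MTS read at A490; percent inhibition with media control set to 0.0, compared with bexarotene set to 100%. Mean of three independent experiments.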

[10] = molecular target: T1, Retinoic acid receptor RXR-alpha (Homo sapiens); test: Agonist activity at human RXRalpha expressed in human HCT116 cells assessed as increase in RXRE-mediated transcription at 1000 nM incubated for 24 hrs by RXRE luciferase reporter gene assay relative to bexarotene; type: cell-based
Outline: (§3)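 HCT-116 cells (80,000/well) co-transfected for 24 h with 250 ng RXRE-luciferase reporter (DR1 element from the rat cellular retinol binding protein II gene), 25 ng pSG5-human RXRα and 20 ng renilla. Dosed 24 h at 25, 100 or 1000 nM final; ethanol or DMSO vehicle 0.1%. Dual-luciferase read-out. Three independent assays in triplicate; bexarotene = 100%.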

[11] = molecular target: T1, Retinoic acid receptor RXR-alpha (Homo sapiens); test: Agonist activity at human RXRalpha expressed in human HCT116 cells assessed as increase in RXRE-mediated transcription at 100 nM incubated for 24 hrs by RXRE luciferase reporter gene assay relative to bexarotene; type: cell-based; outline: as §3
[12] = species: Homo sapiens; test: Selectivity index, ratio of agonist activity at human RARalpha expressed in HEK293 cells assessed as increase in RARE-mediated transcription relative to bexarotene to agonist activity at human RXRalpha expressed in human HCT116 cells assessed as increase in RXRE-mediated transcription relative to bexarotene; type: cell-based
Outline: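 HEK293 cells (60,000/well) transfected for 24 h with 250 ng pTK-DR5(X2)-Luc, 25 ng human RARα and 20 ng renilla. Treated 24 h at 100 nM; activity expressed as a percentage of all-trans-retinoic acid. This RARE activity is divided by 100 nM RXRE activity, with the bexarotene ratio set to 1.0.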

[13] = molecular target: T1, Retinoic acid receptor RXR-alpha (Homo sapiens); test: Agonist activity at human RXRalpha expressed in human HCT116 cells assessed as increase in RXRE-mediated transcription at 25 nM incubated for 24 hrs by RXRE luciferase reporter gene assay relative to bexarotene; type: cell-based; outline: as §3
[14] = Lipid risk index, ratio of agonist activity at human RXRalpha/LXRalpha expressed in human HCT116 cells assessed as reduction in SREBP-mediated transcription activity to agonist activity at human RXRalpha expressed in human HCT116 cells assessed as increase in RXRE-mediated transcription
Outline: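 Lipid risk index: SREBP-promoter luciferase activity (HCT116, LXRα-transfected, 100 nM compound with or without 100 nM TO901317, 24 h) divided by RXRE activity at 100 nM. The SREBP:RXRE ratio for bexarotene is set to 1.0.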

[15] = molecular target: T3, Retinoic acid receptor RXR-alpha/oxysterols receptor LXR-alpha; test: Agonist activity at human RXRalpha/LXRalpha expressed in human HCT116 cells assessed as reduction in SREBP-mediated transcription activity at 100 nM incubated for 24 hrs by luciferase reporter gene assay in presence of 100 nM LXR agonist TO901317 relative to bexarotene; type: cell-based; parameters: scale not given: the % may be the effect or the level left; settings: 0.1 µM; outline: as §2
[16] = system: HuT78; test: Inhibition of HDAC1 gene expression in human HUT78 cells at 100 nM incubated for 48 hrs by quantitative real-time PCR method; type: functional; settings: HuT78, 48 h
Outline: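 Hut78 cells resuspended in RPMI with 1% FBS, plated 750,000/well and dosed at 100 nM for 48 h. Total RNA extracted, 0.5 µg DNase-treated RNA reverse-transcribed, then qPCR for HDAC1. Quantified by ΔΔCt, normalized to GAPDH and relative to vehicle-treated cells (2^-ΔΔCt).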

Activity [1] | Activity [2] | Activity [3] | Activity [4] | EC50 [5] | Activity [6] | Activity [8] | Activity [10] | Activity [11] | Activity [13] | Activity [15] | fold change (FC) ([6]; in the assay text read “relative to activity at 25 nM” for “relative to bexarotene”) | fold change (FC) [3] | Structure (SMILES) | Activity [7] | inhibition of growth at 0.2 µM [9] | Ratio [12] | Ratio [14] | inhibition at 0.1 µM [16]
inactive | Dose-dependent effect | 0.6% | Not Active | > 80000 nM | inactive | inactive | – | – | – | – | – | – | Cc1cc2c(cc1C(=O)c1ccc(S(=O)(=O)O)cc1)C(C)(C)CCC2(C)C | Non-Toxic | – | – | – | –
– | – | – | 54 to 79% | 125.6 nM | Active | – | Active | 16 to 32% | 27 to 66% | Active | – | – | CCN(c1ccc(C(=O)O)c(F)c1)c1ccc2c(c1)C(C)(C)CCC2(C)C | Non-Toxic | 35 to 51% | 0.35 to 0.37 | 0.48 - 0.65 | –
inactive | – | 3.4% | 54 to 79% | 295.5 nM | – | – | Active | – | – | 29% | 5 to 16 | – | CCN(c1cnc(C(=O)O)cn1)c1cc2c(cc1C)C(C)(C)CCC2(C)C | Non-Toxic | 35 to 51% | > 0.5 | – | –
– | – | – | – | – | – | – | – | – | – | – | – | – | C=C(c1ccc(C(=O)O)cc1)c1cc2c(cc1C)C(C)(C)CCC2(C)C [BEXAROTENE] | Non-Toxic | – | – | – | 10%
inactive | Dose-dependent effect | 0.8% | Not Active | 18200 nM | inactive | 17% | – | – | – | – | – | – | C=C(c1ccc(S(=O)(=O)O)cc1)c1cc2c(cc1C)C(C)(C)CCC2(C)C | Non-Toxic | – | – | – | –
– | – | – | Active | 40.9 nM | 135 to 146% | 35 to 58% | 20 to 43% | 68 to 89% | 27 to 66% | 13 to 17% | – | 2 | CCN(c1ccc2c(c1)C(C)(C)CCC2(C)C)c1ncc(C(=O)O)cn1 | Non-Toxic | > 85% | – | 0.49 - 0.51 | –
– | – | – | – | – | – | – | – | – | – | – | – | – | CC1=C(/C=C/C(C)=C/C=C/C(C)=C/C(=O)O)C(C)(C)CCC1 | – | – | 9.5 | – | –
– | – | – | 54 to 79% | 143.4 nM | Active | – | Active | 16 to 32% | – | Active | – | – | CCN(c1ccc(C(=O)O)cc1)c1ccc2c(c1)C(C)(C)CCC2(C)C | Non-Toxic | 55 to 80% | – | – | –
– | – | – | Active | 13.8 nM | 135 to 146% | 35 to 58% | 20 to 43% | 68 to 89% | 27 to 66% | 13 to 17% | – | 2 | CCN(c1ccc(C(=O)O)cn1)c1cc2c(cc1C)C(C)(C)CCC2(C)C | Non-Toxic | > 85% | – | 0.49 - 0.51 | –
